Results reported in article PMC9942872 (Proceedings of the National Academy of Sciences of the …, 2023).

Biological target: T1, NaLdpA (Novosphingobium aromaticivorans, UniProt Q2G4I2)
T1 sequence (Q2G4I2 1-243): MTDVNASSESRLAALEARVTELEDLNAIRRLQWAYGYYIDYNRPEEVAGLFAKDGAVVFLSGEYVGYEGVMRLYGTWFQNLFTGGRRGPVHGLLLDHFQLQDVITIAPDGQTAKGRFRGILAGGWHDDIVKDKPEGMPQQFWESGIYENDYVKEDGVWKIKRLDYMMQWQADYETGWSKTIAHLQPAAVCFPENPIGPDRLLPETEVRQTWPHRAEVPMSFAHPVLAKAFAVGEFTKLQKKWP
Experiment: spectrophotometric lignostilbene production, product inhibition
Format: biochemical
In short: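 Recombinant polyHis-tagged enzyme expressed in E. coli, purified by chromatography and stored at −80 °C. Reactions were run in air-saturated MOPS (I = 0.1 M), pH 7.0, at 25 °C. Erythro-DGPD substrate concentration was varied, with lignostilbene added at 0, 1, 2, 4 or 10 μM.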

Ki: 330 ± 30 nM
SMILES: COc1cc(/C=C/c2ccc(O)c(OC)c2)ccc1O [lignostilbene]
